# Measured values reported in ChEMBL document CHEMBL1275524, “Activities of antifungal agents against yeasts and filamentous fungi: assessment according to the methodology of the European Committee on Antimicrobial Susceptibility Testing” (2008).
# What was measured:
# [1] = Antifungal activity against Rhinocladiella aquaspersa; format: functional
# Outline: (§1)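 Dematiaceous fungi were tested by the EUCAST spore-forming mold reference procedure: flat-bottom microdilution plates, RPMI 1640 plus 2% glucose, inoculum 2 × 105 to 5 × 10^5 CFU/ml. Endpoints were read visually at 24 and 48 h. Polyenes and azoles: 100% growth reduction vs drug-free control. CPF: minimum effective concentration. Run in duplicate and repeated twice.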
# Candida albicans = assay: Antifungal activity against Candida albicans by EUCAST method; format: functional
# Outline: (§2)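 Broth microdilution in flat-bottom plates in RPMI 1640 with 2% glucose; inoculum 0.5 × 105 to 2.5 × 10^5 CFU/ml. MICs were read spectrophotometrically at 24 h. AMB endpoint: ≥90% growth reduction vs drug-free control well. Azole and CPF endpoint: 50% reduction in optical density. MFC was taken as the lowest concentration giving 99% killing.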
# Nakaseomyces glabratus = assay: Antifungal activity against Candida glabrata by EUCAST method; format: functional; outline: as §2
# Candida parapsilosis = assay: Antifungal activity against Candida parapsilosis by EUCAST method; format: functional; conditions: Lodderomyces parapsilosis; outline: as §2
# Pichia kudriavzevii = assay: Antifungal activity against Candida krusei by EUCAST method; format: functional; outline: as §2
# Clavispora lusitaniae = assay: Antifungal activity against Candida lusitaniae by EUCAST method; format: functional; outline: as §2
# Candida tropicalis = assay: Antifungal activity against Candida tropicalis by EUCAST method; format: functional; outline: as §2
# [2] = test system: Meyerozyma guilliermondii; assay: Antifungal activity against Candida guilliermondii by EUCAST method; format: functional; outline: as §2
# Saccharomyces cerevisiae = assay: Antifungal activity against Saccharomyces cerevisiae by EUCAST method; format: functional
# Outline: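 EUCAST broth microdilution for yeasts in flat-bottom plates, RPMI 1640 with 2% glucose, inoculum 0.5 × 105 to 2.5 × 10^5 CFU/ml. […] MFC is the lowest concentration giving 99% killing.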
# [3] = Antifungal activity against Cryptococcus neoformans var. neoformans by EUCAST method; format: functional; conditions: Cryptococcus deneoformans
# Outline: (§3)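 EUCAST yeast microdilution, modified for nonfermentative yeasts: plates were sealed and agitated at 350 rpm and 30°C for 48 h.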
# Cryptococcus gattii = assay: Antifungal activity against Cryptococcus neoformans var. gattii by EUCAST method; format: functional, Cryptococcus bacillisporus; outline: as §3
# Trichosporon inkin = assay: Antifungal activity against Trichosporon inkin by EUCAST method; format: functional
# Outline: (§4)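 Nonfermentative yeasts were tested by the EUCAST microdilution recommendations with one change: plates were sealed and agitated at 350 rpm and 30°C for 48 h.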
# Trichosporon asahii = assay: Antifungal activity against Trichosporon asahii by EUCAST method; format: functional; outline: as §4
# Geotrichum candidum = assay: Antifungal activity against Geotrichum candidum by EUCAST method; format: functional
# Aspergillus fumigatus = assay: Antifungal activity against Aspergillus fumigatus by EUCAST method; format: functional
# Aspergillus terreus = assay: Antifungal activity against Aspergillus terreus by EUCAST method; format: functional
# Aspergillus flavus = assay: Antifungal activity against Aspergillus flavus by EUCAST method; format: functional
# Aspergillus niger = assay: Antifungal activity against Aspergillus niger by EUCAST method; format: functional
# Rhizomucor = assay: Antifungal activity against Rhizomucor species by EUCAST method; format: functional
# Outline: (§5)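 Broth microdilution following the EUCAST reference procedure for spore-forming moulds, in flat-bottom plates with RPMI 1640 plus 2% glucose. Inoculum was 2 × 10^5 to 5 × 10^5 CFU/ml. MICs were read visually at 24 and 48 h as 100% growth reduction versus a drug-free control for polyenes and azoles. MEC was used for caspofungin. Tests were run in duplicate and repeated twice.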
# Lichtheimia corymbifera = assay: Antifungal activity against Absidia corymbifera by EUCAST method; format: functional
# Absidia = assay: Antifungal activity against Absidia species by EUCAST method; format: functional
# [4] = Antifungal activity against Rhizopus microsporus var. oligosporus by EUCAST method; format: functional; outline: as §5
# Rhizopus arrhizus = assay: Antifungal activity against Rhizopus oryzae by EUCAST method; format: functional; outline: as §5
# Rhizopus = assay: Antifungal activity against Rhizopus species by EUCAST method; format: functional; outline: as §5
# Mucor hiemalis = assay: Antifungal activity against Mucor hiemalis by EUCAST method; format: functional
# Mucor = assay: Antifungal activity against Mucor species by EUCAST method; format: functional
# Cunninghamella = assay: Antifungal activity against Cunninghamella species by EUCAST method; format: functional
# Scedosporium apiospermum = assay: Antifungal activity against Scedosporium apiospermum by EUCAST method; format: functional; outline: as §5
# Talaromyces marneffei = assay: Antifungal activity against Penicillium marneffei by EUCAST method; format: functional
# Penicillium sp. = assay: Antifungal activity against Penicillium species by EUCAST method; format: functional
# Fusarium solani = assay: Antifungal activity against Fusarium solani by EUCAST method; format: functional
# Fusarium oxysporum = assay: Antifungal activity against Fusarium oxysporum by EUCAST method; format: functional
# Sporothrix schenckii = assay: Antifungal activity against Sporothrix schenckii by EUCAST method; format: functional; outline: as §5
# Curvularia lunata = assay: Antifungal activity against Curvularia lunata by EUCAST method; format: functional; outline: as §1
# Curvularia australiensis = assay: Antifungal activity against Bipolaris australiensis by EUCAST method; format: functional; outline: as §1
# [5] = Antifungal activity against Rhinocladiella aquaspersa by EUCAST method; format: functional; outline: as §1
smiles,measurement,setting,value
C[C@@H]1[C@H](O)[C@@H](C)/C=C/C=C/C=C/C=C/C=C/C=C/C=C/[C@H](O[C@@H]2O[C@H](C)[C@@H](O)[C@H](N)[C@@H]2O)C[C@@H]2O[C@](O)(C[C@@H](O)C[C@@H](O)[C@H](O)CC[C@@H](O)C[C@@H](O)CC(=O)O[C@H]1C)C[C@H](O)[C@H]2C(=O)O [AMPHOTERICIN B],MFC,[1],1 µg/mL
same,MIC,Candida albicans,0.12 µg/mL
same,MIC,Nakaseomyces glabratus,0.41 µg/mL
same,MIC,Candida parapsilosis,0.3 µg/mL
same,MIC,Pichia kudriavzevii,0.51 µg/mL
same,MIC,Clavispora lusitaniae,1.16 µg/mL
same,MIC,Candida tropicalis,0.38 µg/mL
same,MIC,[2],1 µg/mL
same,MIC,Saccharomyces cerevisiae,0.66 µg/mL
same,MIC,[3],0.75 µg/mL
same,MIC,Cryptococcus gattii,0.66 µg/mL
same,MIC,Trichosporon inkin,0.5 µg/mL
same,MIC,Trichosporon asahii,1.5 µg/mL
same,MIC,Geotrichum candidum,1.5 µg/mL
same,MIC,Aspergillus fumigatus,0.69 µg/mL
same,MIC,Aspergillus terreus,2.82 µg/mL
same,MIC,Aspergillus flavus,1.51 µg/mL
same,MIC,Aspergillus niger,1 µg/mL
same,MIC,Rhizomucor,0.58 µg/mL
same,MIC,Lichtheimia corymbifera,1 µg/mL
same,MIC,Absidia,0.8 µg/mL
same,MIC,[4],1 µg/mL
same,MIC,Rhizopus arrhizus,3 µg/mL
same,MIC,Rhizopus,2.08 µg/mL
same,MIC,Mucor hiemalis,0.86 µg/mL
same,MIC,Mucor,0.73 µg/mL
same,MIC,Cunninghamella,2.25 µg/mL
same,MIC,Scedosporium apiospermum,2.66 µg/mL
same,MIC,Talaromyces marneffei,1.5 µg/mL
same,MIC,Penicillium sp.,0.75 µg/mL
same,MIC,Fusarium solani,1 µg/mL
same,MIC,Fusarium oxysporum,2.5 µg/mL
same,MIC,Sporothrix schenckii,2.5 µg/mL
same,MIC,Curvularia lunata,0.75 µg/mL
same,MIC,Curvularia australiensis,1 µg/mL
same,MIC,[5],1 µg/mL
